Assay results as given in the EternaBench riboswitch data.

System: MS2 coat protein
Assay: apparent Kd, MS2 coat protein; higher = weaker binding; RNA-MaP array; FMN 200 µM where present
How it was run: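 On Illumina sequencing-chip clusters, designs were transcribed by stalled E. coli RNA polymerase and titrated with SNAP-549-labelled MS2 coat protein (0.7 or 1.5 nM, doubling to 3 µM), without and then with constant ligand, in 100 mM Tris-HCl pH 7.5, 80 mM KCl, 4 mM MgCl2, BSA, DTT, yeast tRNA and Tween-20. Apparent Kd is the median of filtered per-cluster curve fits to green signal normalised to red-channel RNA signal and control-cluster median Fmax.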

[1] = designed as: ON switch for flavin mononucleotide, no ligand
[2] = ligand present: flavin mononucleotide, designed as: ON switch for flavin mononucleotide
[3] = designed as: OFF switch for flavin mononucleotide, no ligand
[4] = ligand present: flavin mononucleotide, designed as: OFF switch for flavin mononucleotide

| Sequence | apparent Kd [1] | apparent Kd [2] | apparent Kd [3] | apparent Kd [4] |
| --- | --- | --- | --- | --- |
| GGACGUCAGAUUAACAUGAGGAUCACCCAUGUCUUUUGACAUGAGGAUAUGCAUCCUAAUUGGAUGCAGAAGGCAUGGACGUCC | 1.02 µM | 0.084 µM | – | – |
| CUAAAAGUCGAGGAUAUGCACCGGCUUUUUGACGCAGAAGGCGACACAUGAGGAUCACCCAUGUCGGUACGCGA | – | – | 0.0122 µM | 0.013 µM |
| AUAUAGAUGGUCAGGAUAUGCUAGUGGUAACAGUAGCAGAAGGGACAUGAGGAUCACCCAUGUAGAUACUGCUC | – | – | 0.018 µM | 0.0322 µM |
| UCCGACCUAGGAUAUACCUGGGCCGCCUCGUGUUAUCACCUACAUGAGGAUCACCCAUGUAGAAGGAGGACGGU | – | – | 0.0467 µM | 0.0641 µM |
| GUGUACAGAGGAUAUAUAUGAGCAUGGAAACAUGCAUCUUCACAUGAGGAUCACCCAUGUAGAAGGCUGUACAC | – | – | 0.0157 µM | 0.0492 µM |
| GGAUGACAAAGUCAUCCAUAACGAACAUGAGGAUCACCCAUGUAGGAUAUGCUAGUCAAAGACUAGCAGAAGGACAUGUGUCUU | – | – | 0.0364 µM | 0.146 µM |
| CCUCAGUUAGGAUAUUACUAAUCACUAACCGGGCAACUGGGUAAGAAGGAACAUGAGGAUCACCCAUGUUACGU | – | – | 0.0221 µM | 0.0222 µM |
| GGAUGACAAAGUCAUCCAAAUCGAACAUGAGGAUCACCCAUGUAGGAUAUGCUACUGAAACAGUAGCAGAAGGACAUGUGCUUU | – | – | 0.0353 µM | 0.187 µM |
| UGUUGUAUUACAGGAUAUCUAUGAUUUUUAUUUAGAGAAGGGUAUUCACAUGAGGAUCACCCAUGUAUAUACGAGGAAGUUGUG | 0.0461 µM | 0.0517 µM | – | – |
| GGGUGGCGUACAGGAUAUGUGGUACAUGAGGAUCACCCAUGUGCAUAUGAUGUUCGUGUGUCAUCAUAGAAGGGUACGUCGCUA | 0.0912 µM | 0.0592 µM | – | – |
| AAGUCGCGGUCAGGAUAUCAGAAACAAAUUGACUGAGAAGGGAUGGCACAUGAGGAUCACCCAUGUCGUCGUCGCAGUGGGUGA | – | – | 0.116 µM | 0.155 µM |
| AAAAGACAUGAGGAUCACCCAUGUAAAAACAUAGGAGGAUAUGUCUGGAAACUAGACUGGACAGAAGGCCUUUGUC | 0.0333 µM | 0.025 µM | – | – |
| AUCAUGUAAGGAUAUCUUACAUGUGACUUCGGUCACUGUUCAGAGAAGGUACAUGAGGAUCACCCAUGUAGAAC | – | – | 0.0187 µM | 0.0284 µM |
| ACAUGAGGAUCUCCCAUGUAAAAUUAGGAUAUAUAACUGCACAUGAGGAUCACCCAUGUUUUACCGUAGAAGGGAUAAAUAAUU | 1.01 µM | 0.567 µM | – | – |
| AUAAGCAUUUAUGUGUGCGUAGCACAGGAUAUGCUCCGCGCACAUGAGGAUCACCCAUGUUCGCAGCAGAAGGGUGCAUGCGUU | 0.33 µM | 0.0615 µM | – | – |
| GAUCCACAUGAGGAUCACCCAUGUGAGGAUAUGAUACUAUGUACUUCGGUACAUAGUAUCAGAAGGCAUAUGAA | – | – | 0.042 µM | 0.196 µM |
| CGUUAUUCAGGAUAUGGUGUGUUAUACAUGAGGAUCACCCAUGUAGAUCCUGGUUAGGCCUCAGAAGGGAAUGUUC | – | – | 0.165 µM | 0.145 µM |
| CCGGAAACGGGUAGCUCACAUGAGGAUCACCCAUGUGAAACACAGGAUAUGGAUCCUAAUUGGAUCCAGAAGGGUGUGAGCUAC | 0.058 µM | 0.0203 µM | – | – |
| UUAAAUCAUGUAGGAUAUGCAUGGCGAAGCUACGCAGAAGGACAUGAGGAUCACCCAUGUUAUAGCGUCCAAGUAAGGAUGCAA | – | – | 0.0848 µM | 0.269 µM |
| AAUUAAGAUCUAGGAUAUCACGUCGAUUAGACGUGAGAAGGAGAUCAUAACAUGAGGAUCACCCAUGUAUUACAUGAAUUAAUU | 0.028 µM | 0.0259 µM | – | – |
| CGCUAAUAGAACGAUUUGUGAAGACAUGAGGAUCACCCAUGUAGAAGGACAACGGAAUAAACGUUGUAGGAUAUACACUUAGCG | – | – | 0.0181 µM | 0.0244 µM |
| CCUCAGUAAGGAUAUCAGCUUAUAAGGUUGGUAAUGAGAGCUGAGAAGGUACAUGAGGAUCACCCAUGUUAGUU | – | – | 0.0271 µM | 0.0957 µM |
| CAGGACAGGAAACGGAGCGGCCAACAUGAGGAUCACCCAUGUAAGGAUAUGCCUACUAAAAGUAGGCAGAAGGUACAGAAGGCA | – | – | 0.0299 µM | 0.0731 µM |
| AAUAAACAUGAGGAUCACCCAUGUAAUAUAAAUGGAGGAUAUGCAAUUAUUAAUUAUUAAGUAGAAGGUCGAAUAA | 0.0739 µM | 0.0736 µM | – | – |
| UUGACGGCAGGAUAUACAUGAGGAUCACCCAUGUAAAUUUUUCGUUUAACUUGAAUGUGUAGAAGGGCCAAAUU | – | – | 0.019 µM | 0.02 µM |
| UACACUACUGAGAAGGGAUACAUAUAAUUUUAGUCAGGAUAUCGAUACAGUGCAGCAUGAGGACAUGAGGAUCACCCAUGUAUU | 0.0223 µM | 0.0146 µM | – | – |
| UGUUGUAUUACAGGAUAUCUAUUAUUUGUAUUUAGAGAAGGGUAUUCACAUGAGGAUCACCCAUGUAUAUACGAGGAAGUUGUG | 0.0613 µM | 0.0586 µM | – | – |
| GCUCCGCACUAGAAGGGUGACAUGAGGAUCACCCAUGUGCACUUCCGCUCUUAGCGGAAAGUGCCACAGGAUAUAGUGUGGAGU | 0.0318 µM | 0.113 µM | – | – |
